Most compounds without a hit are left out; they make up all but 3.9% or so of the library.
697 NFkB inh: lowers PMA/ionomycin-induced NF-kB signal in 697 B cells; 697 B-cell NF-kB luciferase reporter, 16 h; inhibition, % at 4 µM; hit rate 0.33% among 330,000; AID 435022; in the data active = inhibition above about 35%
Jurkat NFkB inh: inhibitors of the PMA/ionomycin-induced NF-kB reporter in Jurkat cells | AID 435003 | hit rate 0.53% among 330,000 | PMA/ionomycin-induced NF-kB luciferase reporter, luminescence | inhibition, % at 4 µM; in the data active = inhibition above about 50%
CHOP inh: blocks CHOP induction under ER stress; CHO-K1 CHOP-promoter luciferase, tunicamycin-induced, 15-18 h; inhibition, % at 10 µM; hit rate 3.8% among 220,000;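 active = compounds that reduced the stress-induced luciferase reporter signal by more than about 70% of percent inhibition, limit read from the data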;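 note: 0% = tunicamycin plus vehicle and 100% = wells without tunicamycin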
CHOP UPR activ: apoptotic UPR (CHOP) activation; activation, % at 10 µM; AID 449763; hit rate 0.34% among 330,000; CHO-CHOP luciferase reporter, luminescence; percent of tunicamycin response over DMSO baseline;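 active = at 10 µM dose, activation of 40% or more, normalized to positive control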;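 note: 100% = tunicamycin at 10 µg/mL and 0% = DMSO alone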
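Assay system: CHO-CHOP cells, stable luciferase reporter of PERK-eIF2a-CHOP signalling / Buffer or medium: F12 plus 10% serum / Compound dosing: one dose, 10 µM in 0.5% DMSO / Times: 6 h compound treatment, 37 °C / Technique: luciferase luminescence / Read-out: % reporter activation, DMSO baseline versus tunicamycin full activation / Benchmarks: tunicamycin and DMSO controls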
UPR XBP1 act: activators of adaptive arm of unfolded protein response (XBP1); CHO-XBP1 luciferase reporter, IRE1-XBP1 UPR activation, luminescence; percent of tunicamycin response, DMSO as zero; activation, % at 20 µM; hit rate 0.33% among 330,000;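 active = versus positive control, 20 µM dose yields 30% or more activation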;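 note: 100% = tunicamycin at 10 µg/mL and 0% = DMSO only wells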
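Assay system: IRE1-XBP1 luciferase reporter CHO line. Input: 1000 cells/well. Buffer or medium: F12 with 10% serum. Doses: 20 µM, 1% DMSO. Times: overnight seeding at 37 °C, 6 h compound treatment at 37 °C. Technique: Steady-Glo luciferase glow luminescence, 10 min after reagent addition.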
Gli-Sufu block: antagonists of Gli-Sufu signaling | inhibition, % at 5 µM | hit rate 0.74% among 340,000 | Sufu-KO-LIGHT fibroblasts, Gli luciferase reporter luminescence;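 active = inhibition above about 55%, limit read from the data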;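 note: 0% = DMSO-treated cells and 100% = wells with medium but no cells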
Jurkat NFkB conf: lowers PMA/ionomycin-induced NF-kB signal in Jurkat cells. shares compounds with Jurkat NFkB inh. Jurkat NF-kB luciferase, 16 h. inhibition, % at 4 µM. hit rate 27% among 2,700. AID 435020;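 active = inhibition reaching about 45% at 4 µM in either replicate, limit read from the data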;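 note: plate controls were PMA/ionomycin stimulated DMSO wells for no effect and unstimulated DMSO wells for full effect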
697 NFkB conf: lowers PMA/ionomycin-induced NF-kB signal in 697 B cells; shares compounds with 697 NFkB inh; 697 B-cell NF-kB luciferase, 16 h; inhibition, % at 4 µM; hit rate 35% among 2,000; in the data active = inhibition mostly above about 28%, no sharp cut-off; inactive = mostly below about 22%
* = called active by the depositor; i = inactive; x = no result given.

SMILES	697 NFkB inh	Jurkat NFkB inh	CHOP inh	CHOP UPR activ	UPR XBP1 act	Gli-Sufu block	Jurkat NFkB conf	697 NFkB conf
Brc1ccc(-c2cn3ccccc3n2)s1	-245	-166	36	0	-7	-31	-102	x
Cc1ccc(C(=O)N/N=C/c2ccc([N+](=O)[O-])s2)cc1	38*	64*	70*	-9	-11	-29	48*	16
COC(=O)c1cc(S(=O)(=O)Nc2cc(OC)cc(OC)c2)c[nH]1	3	5	x	2	-5	23	x	x
Cc1ccc(S(=O)(=O)NCC(=O)OCC(=O)N(C)C2CCS(=O)(=O)C2)cc1 (centres undefined)	-25	-8	x	-1	-1	-10	x	x
COc1ccccc1C(=O)Nc1nc2cc3c(cc2s1)OCO3	-210	-134	-50	7	5	-92	x	x
N#C/C(=C\c1c(Cl)cccc1Cl)c1nc2ccccc2o1	-12	-10	13	0	2	-12	x	x
Cc1cc2c(cc1C)N(Cc1ccc(Cl)cc1)C1=NCCCN12	-8	39	x	0	-2	7	x	x
Cc1cc2nc(-c3ccc(NC(=O)C(C)C)cc3)oc2cc1C	-405	-236	5	6	-2	-63	-151	-353
Cc1ccc(NC2=Nc3ccccc3CS2)cc1	-331	-182	-32	-3	-10	-25	-141	-341
COc1cc(/C=N/Nc2nc(N3CCCC3)nc(N3CCCC3)n2)ccc1O	10	-14	17	1	1	-1	x	x
CCOC(=O)c1c(C)[nH]c(C(=O)OCC(=O)NC(C)(C)C)c1C	-4	10	0	0	-1	-5	x	x
CC(C)=NNc1nc2sc3c(c2c(=O)[nH]1)CC(C)(C)OC3	6	4	-20	0	-3	-9	x	x
O=C(Nc1nc2ccc(Cl)cc2s1)c1ccco1	-271	-67	24	1	-3	-112	x	-301
CC(=O)Nc1sc2c(c1C#N)CCN(Cc1ccccc1)C2	-5	-3	x	-2	5	6	x	x
